In paper PMC10447992 (Heliyon, 2023):

Experiments:
[1] = Antioxidant activity screening by ABTS method; details: ABTS radical scavenging, 6 min incubation, absorbance at 734 nm
How it was run: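 ABTS radical made from 7 mM ABTS plus 140 mM […], left in the dark at room temperature for 16 h, then diluted 1:44 (v/v) in water. Equal volumes of radical solution and sample mixed in microplate and held 6 min at room temperature. Absorbance read at 734 nm against 100% methanol. Percent inhibition calculated by formula; L-ascorbic acid as reference.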

[2] = MTT cytotoxicity assay, WISH cell line; format: cell-based; details: human, WISH cells (human amnion)
How it was run: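 WISH cells (ATCC via VACSERA) grown in RPMI-1640 with 10% fetal bovine serum at 37 °C, 5% CO2. Seeded at 1.0 × 10^4 cells/well for 48 h, then treated 24 h with a range of concentrations. MTT (5 mg/mL stock) added for 4 h, formazan dissolved in DMSO, A570 read. Viability given as % of untreated cells. IC50 in μg/mL is the concentration giving 50% inhibition versus untreated cells. Doxorubicin reference.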

SMILES	ABTS Inhibition % [1]	IC50 at 24 h [2]
O=C1O[C@H]([C@@H](O)CO)C(O)=C1O [L-Ascorbic acid]	88.8%	
COc1cccc2c1C(=O)c1c(O)c3c(c(O)c1C2=O)C[C@@](O)(C(=O)CO)C[C@@H]3O[C@H]1C[C@H](N)[C@H](O)[C@H](C)O1 [DOX, doxorubicin]		3.18 ± 0.2 µM
